The values below come from ChEMBL document CHEMBL2010702, “Design and evaluation of a series of pyrazolopyrimidines as p70S6K inhibitors” (Bioorg Med Chem Lett, 2012).

Each structure is given as a SMILES string. Some results are limits rather than exact numbers.

The nature of data set [1]: Inhibition of p70S6K-mediated S6 phosphorylation in human A549 cells after 3 hrs by chemiluminescence assay. The format is cell-based. The following applies: A549, 3 h. In outline:
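A549 cells seeded at 7.5 × 10^3/well in DMEM with 10% FBS and 1% non-essential amino acids, grown 48 h at 37 °C, then exposed 3 h to compound ([…], triplicate, 0.2% DMSO). Fixed in formaldehyde, blocked, probed overnight at 4 °C with anti-phospho-S6 (Ser240/244) or anti-total-S6, then HRP secondary; chemiluminescent ELISA read-out.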

Data set [2] has as its target Ribosomal protein S6 kinase beta-1 (Homo sapiens, UniProt P23443, D18H/T412E). Briefly: Inhibition of human p70S6K D18H and T412E mutant using RRRLSSLRA as substrate after 3 hrs by luciferase-luciferin-coupled chemiluminescence assay.
A short description of data set [3]: Clearance in rat at 2.5 mg/kg, iv and 2.5 mg/kg, po. The format is ADME, organism-based. Particulars: in vivo.
Data set [4] in a line: Cmax in rat at 2.5 mg/kg, iv. The format is ADME, organism-based. The following applies: in vivo. Further details: dose 2.5 mg/kg, route intravenous.
A short description of data set [5]: Volume of distribution in rat at 2.5 mg/kg, iv and 2.5 mg/kg, po. The format is ADME, organism-based. Particulars: in vivo.
Data set [6] is described as follows: Oral bioavailability in rat at 2.5 mg/kg. The format is ADME, organism-based. The following applies: in vivo.
The test system of data set [7] is Rattus norvegicus. The data set is described as follows: Dose normalized AUC in rat at 2.5 mg/kg, iv. The format is ADME, organism-based. Further details: dose 2.5 mg/kg, route intravenous. The following applies: in vivo.
Data set [8] is described as follows: Cmax in rat at 2.5 mg/kg, po. Set-up: dose 2.5 mg/kg, route oral. The format is ADME, organism-based. Particulars: in vivo.
A short description of data set [9]: Half life in rat at 2.5 mg/kg, iv. The format is ADME, organism-based. Further details: dose 2.5 mg/kg, route intravenous. The following applies: in vivo.
A short description of data set [10]: Half life in rat at 2.5 mg/kg, po. The format is ADME, organism-based. Further details: dose 2.5 mg/kg, route oral. Particulars: in vivo.
For data set [11], the system named is Rattus norvegicus. The data set is described as follows: Dose normalized AUC in rat at 2.5 mg/kg, po. The format is ADME, organism-based. Further details: dose 2.5 mg/kg, route oral. Particulars: in vivo.
In data set [12] the target is Ribosomal protein S6 kinase alpha-3 (Homo sapiens, UniProt P51812). Briefly: Inhibition of Rsk2.
Data set [13] has as its target RAC-beta serine/threonine-protein kinase (Homo sapiens, UniProt P31751). Briefly: Inhibition of Akt2.
The target in data set [14] is RAC-alpha serine/threonine-protein kinase (Homo sapiens, UniProt P31749). Briefly: Inhibition of Akt1.
The nature of data set [15]: Inhibition of PKA.
Data set [16] addresses Serine/threonine-protein kinase pim-1 (Homo sapiens, UniProt P11309). The data set is described as follows: Inhibition of PIM1.
The subject of data set [17] is PC-3. The data set is described as follows: Antitumor activity against human PC3 cells xenografted in mouse assessed as tumor growth inhibition at 100 mg/kg, po bid for 14 days. The format is functional. Particulars: PC-3, 336 h, read-out: GI. An outline of the steps:
(§1)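 PC3 prostate carcinoma xenografts in mice; compound given orally at 30, 100 or 300 mg/kg twice daily for 14 days; tumor growth inhibition recorded.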

Data set [18] concerns PC-3. Briefly: Antitumor activity against human PC3 cells xenografted in mouse assessed as tumor growth inhibition at 300 mg/kg, po bid for 14 days. The format is functional. The following applies: PC-3, 336 h, read-out: GI. In outline:
as §1

Data set [19] concerns PC-3. The data set is described as follows: Antitumor activity against human PC3 cells xenografted in mouse assessed as tumor growth inhibition at 30 mg/kg, po bid for 14 days. Particulars: PC-3, 336 h, read-out: GI. The format is functional. An outline of the steps:
as §1

Data set [20] has as its system PC-3. Briefly: Antitumor activity against human PC3 cells xenografted in mouse assessed as tumor growth inhibition compound administered po bid for 14 days. The format is functional, organism-based. In outline:
as §1

Data set [21] relates to Mus musculus. Briefly: Inhibition of p70S6K-mediated S6 phosphorylation in human PC3 cells xenografted in mouse at 100 mg/kg, po. The following applies: PC-3. The format is functional.

Ribosomal protein S6 kinase alpha-3, sequence (P51812 whole entry): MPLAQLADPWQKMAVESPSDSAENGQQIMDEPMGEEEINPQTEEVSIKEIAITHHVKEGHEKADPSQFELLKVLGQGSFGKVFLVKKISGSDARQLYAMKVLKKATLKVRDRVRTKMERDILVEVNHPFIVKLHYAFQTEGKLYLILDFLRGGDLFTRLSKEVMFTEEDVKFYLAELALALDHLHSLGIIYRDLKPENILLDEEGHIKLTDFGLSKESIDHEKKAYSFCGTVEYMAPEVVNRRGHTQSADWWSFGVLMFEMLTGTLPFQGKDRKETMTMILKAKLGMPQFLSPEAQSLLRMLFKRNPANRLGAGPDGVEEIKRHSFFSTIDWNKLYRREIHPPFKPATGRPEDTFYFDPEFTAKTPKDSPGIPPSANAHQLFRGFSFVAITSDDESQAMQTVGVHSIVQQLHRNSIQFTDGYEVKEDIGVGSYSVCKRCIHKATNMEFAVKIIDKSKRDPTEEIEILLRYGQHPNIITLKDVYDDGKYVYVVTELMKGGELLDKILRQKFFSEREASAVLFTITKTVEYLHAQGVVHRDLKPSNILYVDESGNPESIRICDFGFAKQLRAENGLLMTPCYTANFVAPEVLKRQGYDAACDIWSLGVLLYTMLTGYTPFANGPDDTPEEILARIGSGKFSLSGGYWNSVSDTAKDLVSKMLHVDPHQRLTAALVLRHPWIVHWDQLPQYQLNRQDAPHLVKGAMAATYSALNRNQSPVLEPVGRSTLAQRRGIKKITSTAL
Ribosomal protein S6 kinase beta-1, sequence (P23443 whole entry D18H/T412E): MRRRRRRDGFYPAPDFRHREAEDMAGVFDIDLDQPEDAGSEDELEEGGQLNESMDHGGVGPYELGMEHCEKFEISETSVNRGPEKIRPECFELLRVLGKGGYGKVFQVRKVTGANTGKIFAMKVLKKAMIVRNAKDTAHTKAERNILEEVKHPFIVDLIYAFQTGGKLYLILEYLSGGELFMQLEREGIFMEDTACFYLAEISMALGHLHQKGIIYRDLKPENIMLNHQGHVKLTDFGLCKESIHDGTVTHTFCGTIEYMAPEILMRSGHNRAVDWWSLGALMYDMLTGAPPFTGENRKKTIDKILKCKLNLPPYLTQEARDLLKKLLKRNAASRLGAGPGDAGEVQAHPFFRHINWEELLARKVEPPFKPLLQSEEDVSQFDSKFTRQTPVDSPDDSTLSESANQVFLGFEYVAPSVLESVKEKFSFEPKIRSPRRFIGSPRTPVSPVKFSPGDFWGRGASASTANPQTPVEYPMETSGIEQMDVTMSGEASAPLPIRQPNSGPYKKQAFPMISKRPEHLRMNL
RAC-alpha serine/threonine-protein kinase, sequence (P31749 whole entry): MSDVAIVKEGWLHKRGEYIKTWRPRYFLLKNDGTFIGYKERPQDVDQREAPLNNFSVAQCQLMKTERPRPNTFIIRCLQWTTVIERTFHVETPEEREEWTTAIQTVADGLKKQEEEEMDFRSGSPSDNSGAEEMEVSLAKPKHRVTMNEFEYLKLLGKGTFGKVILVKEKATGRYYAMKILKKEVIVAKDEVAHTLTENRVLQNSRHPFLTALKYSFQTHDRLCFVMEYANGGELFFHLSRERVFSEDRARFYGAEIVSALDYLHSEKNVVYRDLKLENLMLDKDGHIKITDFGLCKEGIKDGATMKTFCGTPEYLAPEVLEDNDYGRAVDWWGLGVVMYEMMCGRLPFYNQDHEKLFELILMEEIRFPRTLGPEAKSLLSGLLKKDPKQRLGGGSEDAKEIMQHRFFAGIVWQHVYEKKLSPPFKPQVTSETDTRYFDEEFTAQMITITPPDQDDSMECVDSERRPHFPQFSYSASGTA
RAC-beta serine/threonine-protein kinase, sequence (P31751 whole entry): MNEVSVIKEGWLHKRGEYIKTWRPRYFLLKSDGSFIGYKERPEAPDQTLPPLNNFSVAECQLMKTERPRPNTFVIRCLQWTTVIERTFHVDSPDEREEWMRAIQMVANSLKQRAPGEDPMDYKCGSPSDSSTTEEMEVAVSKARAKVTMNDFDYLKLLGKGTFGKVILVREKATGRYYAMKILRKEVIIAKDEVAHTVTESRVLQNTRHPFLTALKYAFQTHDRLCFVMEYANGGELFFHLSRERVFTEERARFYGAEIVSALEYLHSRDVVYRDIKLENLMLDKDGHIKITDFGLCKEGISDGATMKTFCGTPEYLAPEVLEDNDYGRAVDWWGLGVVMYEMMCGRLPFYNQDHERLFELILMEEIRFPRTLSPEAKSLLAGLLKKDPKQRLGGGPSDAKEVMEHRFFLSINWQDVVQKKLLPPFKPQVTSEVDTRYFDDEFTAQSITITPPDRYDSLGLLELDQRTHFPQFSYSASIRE
Serine/threonine-protein kinase pim-1, sequence (P11309 whole entry): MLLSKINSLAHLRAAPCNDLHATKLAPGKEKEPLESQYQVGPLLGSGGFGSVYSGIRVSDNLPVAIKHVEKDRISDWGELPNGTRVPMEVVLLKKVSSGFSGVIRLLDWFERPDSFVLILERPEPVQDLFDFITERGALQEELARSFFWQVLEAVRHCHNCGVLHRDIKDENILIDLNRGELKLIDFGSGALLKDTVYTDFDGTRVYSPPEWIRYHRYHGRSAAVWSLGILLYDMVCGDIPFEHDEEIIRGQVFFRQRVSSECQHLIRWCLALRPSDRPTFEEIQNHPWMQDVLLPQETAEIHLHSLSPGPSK

Regarding `CCc1n[nH]c2ncnc(N3CCN(c4cc(Cl)cc(OCCN5CCCC5)c4C)CC3)c12`, the concentration for half-maximal inhibition (IC50) in [1] was 243 nM; in data set [2] it was 5 nM.

As for `CCc1n[nH]c2ncnc(N3CCN(c4cc(Cl)cc(CCCN(CC)CC)c4C)CC3)c12`, the 50% inhibitory concentration (IC50) in [1] turned out to be 211 nM; in [2], 3 nM.

For `CCc1n[nH]c2ncnc(N3CCN(c4cc(Cl)cc(OCCN(CC)CC)c4C)CC3)c12`, the IC50 is 339 nM in data set [1] and 11 nM in data set [2].

In [2], `Cc1nc(N2CCN(c3cc(Cl)ccc3C)CC2)c2cn[nH]c2n1` had an IC50 of over 2000 nM.

With `Clc1cccc(N2CCN(c3[nH]cnc4ncnc3-4)CC2)c1`, the IC50 in data set [2] came out at 196 nM.

For the compound `Cc1ccc(Cl)cc1N1CCN(c2ncnc3[nH]nc(C(C)C)c23)CC1`, the half-inhibitory concentration (IC50) turned out to be 207 nM in [1] and 16 nM in data set [2].

`Nc1cc(N2CCN(c3cccc(Cl)c3)CC2)ncn1` came in with an IC50 in [2] of over 2000 nM.

With `Cc1ccc(Cl)cc1N1CCN(c2ncnc3[nH]nc(Br)c23)CC1`, the results for the IC50 in data set [1] and in data set [2] were 86 nM and 7 nM, respectively.

For the compound `CCc1n[nH]c2ncnc(N3CCN(c4cc(Cl)cc(OCCN(C)C)c4C)CC3)c12`, the concentration for half-maximal inhibition (IC50) turned out to be 143 nM in data set [1] and 6 nM in data set [2].

In the case of `Cc1c(N)ncnc1N1CCN(c2cccc(Cl)c2)CC1`, in data set [2], the IC50 is over 2000 nM.

With `CCc1n[nH]c2ncnc(N3CCN(c4cc(Cl)cc(NCCN5CCCC5)c4C)CC3)c12`, the IC50 in data set [1] was determined as 80 nM; in data set [2], 3 nM.

As for `CCc1n[nH]c2ncnc(N3CCN(c4cc(Cl)ccc4C)CC3)c12`, the clearance in data set [3] is 25.8 mL/min/kg. Also, the Cmax in data set [4] was determined as 6290 nM; in [8], 30 nM. The Vd in data set [5] was 6.3 L/kg. Further, the bioavailability in data set [6] is 2%. The IC50 in [1] was 150 nM; in data set [2] it was 6 nM. Besides, the AUC/dose in data set [7] stood at 1.74 µM·kg·h/mg; in data set [11], 0.02 µM·kg·h/mg. Moreover, the half-life was 7.1 h in data set [9] and 1.4 h in [10].

On to `Cc1ccc(Cl)cc1N1CCN(c2ncnc3[nH]nc(C)c23)CC1`, for which the IC50 in [1] stood at 500 nM; in [2], 9 nM.

Turning to `Cc1ccc(Cl)cc1N1CCN(c2ncnc3[nH]nc(C(F)(F)F)c23)CC1`, the half-maximal inhibitory concentration (IC50) was determined as 41 nM in data set [1] and 29 nM in [2].

Regarding `Clc1cccc(N2CCN(c3ncnc4[nH]ncc34)CC2)c1`, in [2], the half-inhibitory concentration (IC50) worked out at 107 nM.

Turning to `Cc1c(NCCN(C)C)cc(Cl)cc1N1CCN(c2ncnc3[nH]nc(C(F)(F)F)c23)CC1`, the IC50 in [1] turned out to be 50 nM; in data set [12], 24 nM; in data set [13], 477 nM; in [2], 4 nM; in data set [14] it was 74 nM; in [15], 6 nM.

With `Nc1ncnc(N2CCN(c3cccc(Cl)c3)CC2)c1[N+](=O)[O-]`, in data set [2], the midpoint of inhibition, the IC50, lay at 85 nM.

In the case of `CCc1n[nH]c2ncnc(N3CCN(c4cc(Cl)cc(CCCN5CCCC5)c4C)CC3)c12`, the results for the IC50 in [1] and in [2] were 152 nM and 2 nM, respectively.

In [2], `Cc1ccc(Cl)cc1N1CCN(c2ncnc(N)c2[N+](=O)[O-])CC1` showed a 50% inhibitory concentration (IC50) of 3 nM.

On to `Cc1c(NCCN(C)C)cc(Cl)cc1N1CCN(c2ncnc3[nH]nc(Br)c23)CC1`, for which the IC50 in data set [1] was determined as 43 nM; in data set [12] it was 248 nM; in data set [13] it was 311 nM; in data set [2], 2 nM; in [14] it was 53 nM; in data set [15], 25 nM. The compound also displayed a 50% inhibitory concentration (IC50) in [16] of under 500 nM.

Turning to `Cc1ccc(Cl)cc1N1CCN(c2ncnc3[nH]ncc23)CC1`, the figures for the half-inhibitory concentration (IC50) in data set [1] and in data set [2] were 1130 nM and 13 nM, respectively.

`Clc1cccc(N2CCN(c3ncnc4[nH]ccc34)CC2)c1`: 162 nM corresponded to half-maximal inhibition in [2] (IC50).

On to `CCc1n[nH]c2ncnc(N3CCN(c4cc(Cl)cc(NCCN(C)C)c4C)CC3)c12`, for which the clearance in data set [3] was 17.4 mL/min/kg. Besides, the Cmax in [4] turned out to be 1470 nM; in data set [8], 150 nM. The Vd in [5] amounted to 3.7 L/kg. Further, the bioavailability in data set [6] came to 23%. The 50% inhibitory concentration (IC50) in data set [1] was found to be 45 nM; in data set [12] it was 68 nM; in data set [13], 3020 nM; in data set [2] it was 2 nM; in data set [14], 371 nM; in [15], 42 nM. The AUC/dose in [7] amounted to 1.72 µM·kg·h/mg; in data set [11] it was 0.45 µM·kg·h/mg. Also, the figures for the inhibition in vivo at 100 mg/kg in data set [17] and in data set [21] were 49% and over 60%, respectively. In data set [18], the inhibition in vivo at 300 mg/kg was determined as 69%. In addition, the half-life was 2.9 h in data set [9] and 3.3 h in data set [10]. Besides, the inhibition in vivo at 30 mg/kg in data set [19] worked out at 21%. Besides, the “growth inhibition (GI)” value in data set [20] was “Dose-dependent effect”.

For the compound `CCc1n[nH]c2ncnc(N3CCN(c4cc(Cl)cc(NCCN(CC)CC)c4C)CC3)c12`, the IC50 in data set [1] turned out to be 184 nM; in [2] it was 3 nM.

Turning to `CCCc1n[nH]c2ncnc(N3CCN(c4cc(Cl)ccc4C)CC3)c12`, the half-inhibitory concentration (IC50) in data set [1] is 275 nM; in data set [2], 6 nM.
